Tests used:
[1] = Plasma clearance in mouse at 5 mg/kg, iv and 10 mg/kg, po; type: ADME, organism-based
Method in brief: (§1)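 Mouse PK; parameters derived from iv dosing at 5 mg/kg and oral (po) dosing at 10 mg/kg.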

[2] = Half life in mouse at 5 mg/kg, iv and 10 mg/kg, po; type: ADME, organism-based; settings: in vivo; method in brief: as §1
[3] = target: T1, 11-beta-hydroxysteroid dehydrogenase 1 (Homo sapiens, UniProt P28845); test: Inhibition of human 11beta-HSD1
[4] = target: T2, 11-beta-hydroxysteroid dehydrogenase type 2 (Homo sapiens, UniProt P80365); test: Inhibition of human 11beta-HSD2
T2 sequence (P80365 whole entry): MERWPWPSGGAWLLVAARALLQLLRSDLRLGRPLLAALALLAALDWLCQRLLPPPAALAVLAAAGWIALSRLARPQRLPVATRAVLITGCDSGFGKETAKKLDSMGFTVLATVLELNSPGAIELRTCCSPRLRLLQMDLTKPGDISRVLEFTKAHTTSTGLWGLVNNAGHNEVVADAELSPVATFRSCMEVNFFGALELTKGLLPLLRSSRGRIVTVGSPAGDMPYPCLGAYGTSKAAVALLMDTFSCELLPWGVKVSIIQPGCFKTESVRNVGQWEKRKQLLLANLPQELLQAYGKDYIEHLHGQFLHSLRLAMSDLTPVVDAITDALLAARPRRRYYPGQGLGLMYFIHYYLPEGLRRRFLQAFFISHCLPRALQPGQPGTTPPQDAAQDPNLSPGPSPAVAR

[5] = target: 11-beta-hydroxysteroid dehydrogenase 1 (Mus musculus, UniProt P50172); test: Inhibition of mouse 11beta-HSD1
[6] = target: T3, 11-beta-hydroxysteroid dehydrogenase type 2 (Mus musculus, UniProt P51661); test: Inhibition of mouse 11beta-HSD2
T3 sequence (P51661 whole entry): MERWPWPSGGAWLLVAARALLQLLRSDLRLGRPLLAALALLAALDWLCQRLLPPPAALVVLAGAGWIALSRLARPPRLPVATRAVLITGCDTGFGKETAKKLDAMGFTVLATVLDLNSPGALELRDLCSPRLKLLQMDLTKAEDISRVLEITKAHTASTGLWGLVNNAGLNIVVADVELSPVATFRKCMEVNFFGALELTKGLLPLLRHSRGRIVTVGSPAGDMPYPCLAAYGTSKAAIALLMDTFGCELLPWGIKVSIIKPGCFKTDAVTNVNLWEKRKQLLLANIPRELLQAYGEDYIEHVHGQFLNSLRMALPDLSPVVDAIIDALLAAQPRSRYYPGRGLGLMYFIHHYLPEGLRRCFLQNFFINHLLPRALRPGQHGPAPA

[7] = target: T1, 11-beta-hydroxysteroid dehydrogenase 1; test: Inhibition of human 11beta-HSD1 expressed in HEK293 cells; type: cell-based
[8] = Stability in mouse liver microsomes after 30 min; type: ADME, Microsome; settings: for remaining at 0.5 h: liver microsomes, read-out: Stability
Method in brief: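 Percent parent remaining after a 30-min incubation with mouse liver microsomes.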

[9] = Bioavailability in mouse at 5 mg/kg, iv and 10 mg/kg, po; type: ADME, organism-based; settings: in vivo; method in brief: as §1
[10] = target: 11-beta-hydroxysteroid dehydrogenase 1 (Mus musculus) (UniProt P50172); test: Inhibition of DIO mouse liver 11beta-HSD1at 30 mg/kg, po after 16 hrs; type: organism-based; parameters: dose 30 mg/kg; settings: at 30 mg/kg
Method in brief: (§2)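 DIO mice given a single 30 mpk dose; 11β-HSD1 inhibition in liver and fat measured ex vivo at 1, 7 and 16 h post-dose.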

[11] = target: 11-beta-hydroxysteroid dehydrogenase 1 (Mus musculus) (UniProt P50172); test: Inhibition of DIO mouse liver 11beta-HSD1at 30 mg/kg, po after 1 hr; type: organism-based; parameters: dose 30 mg/kg; settings: at 30 mg/kg; method in brief: as §2
[12] = target: 11-beta-hydroxysteroid dehydrogenase 1 (Mus musculus) (UniProt P50172); test: Inhibition of DIO mouse epididymal fat pad 11beta-HSD1 at 30 mg/kg, po after 7 hrs; type: organism-based; parameters: dose 30 mg/kg; method in brief: as §2
[13] = target: 11-beta-hydroxysteroid dehydrogenase 1 (Mus musculus) (UniProt P50172); test: Inhibition of DIO mouse epididymal fat pad 11beta-HSD1 at 30 mg/kg, po after 16 hrs; type: organism-based; parameters: dose 30 mg/kg; method in brief: as §2
[14] = target: 11-beta-hydroxysteroid dehydrogenase 1 (Mus musculus) (UniProt P50172); test: Inhibition of DIO mouse liver 11beta-HSD1at 30 mg/kg, po after 7 hrs; type: organism-based; parameters: dose 30 mg/kg; settings: at 30 mg/kg; method in brief: as §2
[15] = test system: Mus musculus; test: Effect on body weight in DIO C57BL/6J mouse at 30 mg/kg, po; type: functional
Method in brief: (§3)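 Male C57BL/6J mice (5–6 weeks at purchase) made obese on high-fat diet, group-housed, 12 h light/dark cycle. Conditioned to oral gavage beforehand; assigned to groups of equal mean body weight. Dosed po bid (08:00, 15:00) in 1% Tween 80 in water, 4 ml/kg, for 14 days; lean and high-fat vehicle controls. Plasma analytes measured after 4 h fast; Dunnett's test.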

[16] = test system: Mus musculus; test: Lowering of plasma insulin level in DIO C57BL/6J mouse at 30 mg/kg, po after 4hrs fasting; type: functional; method in brief: as §3
[17] = test system: Mus musculus; test: Lowering of plasma glucose level in DIO C57BL/6J mouse at 30 mg/kg, po after 4 hr fasting; type: functional; method in brief: as §3
[18] = test system: Mus musculus; test: Effect on plasma triglyceride level in DIO C57BL/6J mouse at 30 mg/kg, po after 4 hr fasting; type: functional; method in brief: as §3
[19] = target: 11-beta-hydroxysteroid dehydrogenase 1 (Mus musculus) (UniProt P50172); test: Inhibition of DIO mouse epididymal fat pad 11beta-HSD1 at 30 mg/kg, po after 1 hr; type: organism-based; parameters: dose 30 mg/kg; method in brief: as §2
[20] = test system: Mus musculus; test: Effect on body weight in DIO C57BL/6J mouse at 5 mg/kg, po; type: functional; method in brief: as §3
[21] = test system: Mus musculus; test: Lowering of plasma insulin level in DIO C57BL/6J mouse at 5 mg/kg, po after 4 hr fasting; type: functional; method in brief: as §3
[22] = test system: Mus musculus; test: Lowering of plasma glucose level in DIO C57BL/6J mouse at 5 mg/kg, po after 4 hr fasting; type: functional; method in brief: as §3
[23] = test system: Mus musculus; test: Effect on plasma triglyceride level in DIO C57BL/6J mouse at 5 mg/kg, po after 4hrs fasting; type: functional; method in brief: as §3

11-beta-hydroxysteroid dehydrogenase 1 (Mus musculus), sequence (P50172 whole entry, looked up): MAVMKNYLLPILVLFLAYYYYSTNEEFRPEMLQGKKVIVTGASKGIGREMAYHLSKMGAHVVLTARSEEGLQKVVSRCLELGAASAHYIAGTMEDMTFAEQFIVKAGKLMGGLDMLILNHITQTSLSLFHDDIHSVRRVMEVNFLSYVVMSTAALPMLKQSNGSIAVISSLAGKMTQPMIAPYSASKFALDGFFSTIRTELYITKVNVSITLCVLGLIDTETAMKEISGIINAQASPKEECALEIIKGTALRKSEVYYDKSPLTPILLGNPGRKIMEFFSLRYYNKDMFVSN
11-beta-hydroxysteroid dehydrogenase 1 (Mus musculus, UniProt P50172), sequence (P50172 whole entry): as the sequence (P50172 whole entry, looked up) above
T1 sequence (P28845 whole entry): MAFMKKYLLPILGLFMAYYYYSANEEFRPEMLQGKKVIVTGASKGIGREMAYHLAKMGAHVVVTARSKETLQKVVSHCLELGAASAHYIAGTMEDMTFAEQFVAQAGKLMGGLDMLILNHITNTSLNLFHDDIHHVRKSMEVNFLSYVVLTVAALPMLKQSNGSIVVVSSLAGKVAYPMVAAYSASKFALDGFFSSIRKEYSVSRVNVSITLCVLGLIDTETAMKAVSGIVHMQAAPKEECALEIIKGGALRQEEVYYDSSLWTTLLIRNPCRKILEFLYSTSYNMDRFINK

Row | SMILES | IC50 [3] [nM] | IC50 [4] [nM] | IC50 [5] [nM] | IC50 [6] [nM] | IC50 [7] [nM] | remaining at 0.5 h [8] [%] | also measured
1 | CC1(C)C(=O)N([C@H]2C3CCCC2C[C@@H](C(N)=O)C3)CC1COc1ccc(C#N)cn1 (stereo in doubt; 31) [listing 1 of 2 here] | 7 | 15000 | 3 | > 50000 | 39 | – | clearance [1]: 23.3 mL/min/kg; half-life [2]: 1.3 h; Stability ([8]; microsomes, 0.5 h): 88%; bioavailability [9]: 63.9%
2 | CC1(C)C(=O)N(C2CCCCCC2)CC1COc1ccc(C#N)cn1 (centres undefined) | – | – | 62 | 100000 | – | – | –
3 | CC1(C)C(=O)N([C@H]2C3CC4CC2C[C@](C(N)=O)(C4)C3)CC1COc1ccc(C#N)cn1 (some centres undefined) | – | – | 2 | 10000 | – | 97 | inhibition [10]: 67%; inhibition [11]: 99%; inhibition [12]: 71%; inhibition [13]: 46%; clearance [1]: 33.3 mL/min/kg; half-life [2]: 1.3 h; inhibition [14]: 94%; bioavailability [9]: 76.6%; Activity [15]: 40.7 g; Activity [16]: 1.31 ng/mL; Activity [17]: 164.7 mg/dL; Activity [18]: 33.3 mg/dL
4 | CC1(C)C(=O)N([C@H]2C3CC4CC2C[C@](C(N)=O)(C4)C3)CC1COc1ccc(-n2cncn2)cc1 (some centres undefined) | 41 | 1600 | 32 | 8000 | 43 | – | –
5 | CC1(C)C(=O)N(C2CCCN(C(N)=O)CC2)CC1COc1ccc(C#N)cn1 (centres undefined) | – | – | – | – | – | – | Ki [3]: 190 nM; Ki [5]: 250 nM
6 | CC1(C)C(=O)N([C@H]2C3CC4CC2C[C@](C(N)=O)(C4)C3)CC1COc1ccc(-n2ccnc2)cc1 (some centres undefined) | 76 | 1800 | 41 | 14000 | 28 | 28 | –
7 | CC1(C)C(=O)N([C@H]2C3CCCC2C[C@@H](C(N)=O)C3)CC1COc1ccc(C#N)cn1 (stereo in doubt; 32) | 5 | 22000 | 9 | 100000 | 46 | 92 | –
8 | CC1(C)C(=O)N([C@H]2C3CC4CC2C[C@](C(=N)NO)(C4)C3)CC1COc1ccc(C(F)(F)F)cn1 (some centres undefined) | – | – | 14 | 60000 | – | 67 | –
9 | C[C@H]1C(=O)N(C2CCCCCC2)C[C@@H]1COc1ccc(C#N)cn1 | – | – | 75 | – | – | – | –
10 | CC1(C)C(=O)N([C@H]2C3CCCC2C[C@@H](C(N)=O)C3)CC1COc1ccc(C#N)cn1 (stereo in doubt; 31) [listing 2 of 2 here] | – | – | – | – | – | – | inhibition [10]: 14%; inhibition [11]: 73%; inhibition [12]: 30%; inhibition [13]: 17%; inhibition [19]: 68%; inhibition [14]: 33%
11 | CN(CCOc1ccc(CC2SC(=O)NC2=O)cc1)c1ccccn1 (centres undefined) [ROSIGLITAZONE] | – | – | – | – | – | – | Activity [20]: 41.6 g; Activity [21]: 0.97 ng/mL; Activity [22]: 143.4 mg/dL; Activity [23]: 50.8 mg/dL
12 | CC#C[C@]1(O)CC[C@H]2[C@@H]3CCC4=CC(=O)CCC4=C3[C@@H](c3ccc(N(C)C)cc3)C[C@@]21C [MIFEPRISTONE] | – | – | – | – | – | – | Activity [15]: 39.5 g; Activity [16]: 1.5 ng/mL; Activity [17]: 147.5 mg/dL; Activity [18]: 43.2 mg/dL
13 | O=C1C(Cc2ccccc2)CCN1[C@H]1C2CC3CC1C[C@](O)(C3)C2 (some centres undefined) | 832 | > 10000 | – | – | – | – | –
14 | NC(=O)[C@]12CC3CC(C1)[C@@H](N1CCC(Cc4ccccc4)C1=O)C(C3)C2 (some centres undefined) | 35 | > 30000 | – | – | – | – | –
15 | CC1(C)C(=O)N([C@H]2C3CCCC2C[C@H](C(N)=O)C3)CC1COc1ccc(C#N)cn1 (some centres undefined) | – | > 100000 | – | > 100000 | 510 | 12 | Ki [3]: 29 nM; Ki [5]: 17 nM
16 | CC1(C)C(=O)N([C@H]2C3CC4CC2C[C@](c2nnn[nH]2)(C4)C3)CC1COc1ccc(C(F)(F)F)cn1 (some centres undefined) | 310 | 630 | 430 | 1600 | 230 | – | –
17 | N#Cc1ccc(OCC2CC(=O)N(C3CCCCCC3)C2)nc1 (centres undefined) | – | – | 10000 | – | – | – | –
18 | CC1(C)C(=O)N(C23CCC(C(N)=O)(CC2)CC3)CC1COc1ccc(C#N)cn1 (centres undefined) | – | – | 10 | 100000 | – | 91 | –
19 | O=C1C(Cc2ccccc2)CCN1C1CCCCC1 (centres undefined) | 107 | > 10000 | – | – | – | – | –
20 | CC1(C)C(=O)N([C@H]2C3CC4CC2C[C@](C(=N)N)(C4)C3)CC1COc1ccc(C(F)(F)F)cn1 (some centres undefined) | – | – | 110 | > 100000 | – | 100 | –
21 | O=C1C(Cc2ccccc2)CCN1C1C2CC3CC(C2)CC1C3 (centres undefined) | 64 | > 10000 | – | – | – | – | –
22 | CCOC(=O)[C@H]1[C@@H]2CCC(N3CC(COc4ccc(C#N)cn4)C(C)(C)C3=O)CC[C@@H]21 (some centres undefined) | – | > 30000 | – | > 100000 | 518 | – | Ki [3]: 50 nM; Ki [5]: 260 nM
